Reference: ChEMBL document CHEMBL3856209, “Novel pyrazolopyridine derivatives as potential angiogenesis inhibitors: Synthesis, biological evaluation and transcriptome-based mechanistic analysis” (Eur J Med Chem, 2016)
The source made the active and inactive calls.

Assays:
HUVEC [1] = test: Effect on BIRC5 gene expression in serum-starved HUVEC after 6 hrs by microarray analysis relative to control; format: functional, Homo sapiens
How it was run: (§1)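 Serum-starved confluent HUVEC treated with 2 μM compound or DMSO in 2.5% FBS for 6 h or 24 h; RNA hybridized to Illumina Human-HT12 arrays. Data background-corrected, vst-transformed and rsn-normalized. Differential probes called by moderated paired t-test (limma) at p < 0.05 and log2 fold change >|0.5| vs DMSO.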

HUVEC [2] = test: Effect on CENPA gene expression in serum-starved HUVEC after 6 hrs by microarray analysis relative to control; format: functional, Homo sapiens; how it was run: as §1
HUVEC [3] = test: Effect on MBNL2 gene expression in serum-starved HUVEC after 24 hrs by microarray analysis relative to control; format: functional, Homo sapiens
How it was run: (§2)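 Serum-starved confluent HUVEC (pooled from 3–5 donors, passage ≤4) were treated with 2 μM compound or vehicle in 2.5% FBS for 6 h or 24 h, and total RNA was isolated. Hybridization was on Illumina Human-HT12. Data were processed with bgAdjust, vst and rsn normalization. Changes versus DMSO were called by moderated paired t-test at p < 0.05 and |log2 fold change| > 0.5.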

HUVEC [4] = test: Effect on SLC30A7 gene expression in serum-starved HUVEC after 24 hrs by microarray analysis relative to control; format: functional, Homo sapiens
HUVEC [5] = test: Effect on GANAB gene expression in serum-starved HUVEC after 6 hrs by microarray analysis relative to control; format: functional, Homo sapiens
How it was run: (§3)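 Confluent, serum-starved HUVEC (pooled from 3–5 donors, passage ≤4) treated with 2 μM compound or vehicle with 2.5% FBS for 6 h or 24 h. Total RNA hybridized to Illumina Human-HT12 arrays. Data were background-corrected, vst-transformed and rsn-normalized. Hits called by moderated paired t-test versus DMSO-treated cells, p < 0.05 and log2 fold change >|0.5|.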

HUVEC [6] = test: Effect on RETSAT gene expression in serum-starved HUVEC after 6 hrs by microarray analysis relative to control; format: functional, Homo sapiens
HUVEC [7] = test: Effect on ANGPT2 gene expression in serum-starved HUVEC after 6 hrs by microarray analysis relative to control; format: functional, Homo sapiens; how it was run: as §1
HUVEC [8] = test: Effect on BHLHE40 gene expression in serum-starved HUVEC after 6 hrs by microarray analysis relative to control; format: functional, Homo sapiens; how it was run: as §1
HUVEC [9] = test: Effect on CCNA2 gene expression in serum-starved HUVEC after 6 hrs by microarray analysis relative to control; format: functional, Homo sapiens; how it was run: as §1
HUVEC [10] = test: Effect on CXCL16 gene expression in serum-starved HUVEC after 6 hrs by microarray analysis relative to control; format: functional, Homo sapiens
How it was run: (§4)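 Confluent serum-starved HUVEC (primary, pooled from 3–5 donors, passage ≤4) treated with 2 μM compound or DMSO vehicle in 2.5% FBS for 6 h or 24 h. Total RNA hybridized to Illumina Human-HT12 arrays, background-corrected, vst-transformed and rsn-normalized. Differential expression versus DMSO by moderated paired t-test (p < 0.05, |log2 fold change| > 0.5).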

HUVEC [11] = test: Effect on HMGCR gene expression in serum-starved HUVEC after 6 hrs by microarray analysis relative to control; format: functional, Homo sapiens; how it was run: as §3
HUVEC [12] = test: Effect on KCNAB1 gene expression in serum-starved HUVEC after 6 hrs by microarray analysis relative to control; format: functional, Homo sapiens; how it was run: as §3
HUVEC [13] = test: Effect on MSMO1 gene expression in serum-starved HUVEC after 6 hrs by microarray analysis relative to control; format: functional, Homo sapiens; how it was run: as §2
HUVEC [14] = test: Effect on RNU1-28P gene expression in serum-starved HUVEC after 6 hrs by microarray analysis relative to control; format: functional, Homo sapiens
HUVEC [15] = test: Effect on SPDL1 gene expression in serum-starved HUVEC after 6 hrs by microarray analysis relative to control; format: functional, Homo sapiens
HUVEC [16] = test: Effect on TMEM154 gene expression in serum-starved HUVEC after 6 hrs by microarray analysis relative to control; format: functional, Homo sapiens
HUVEC [17] = test: Effect on TP53INP2 gene expression in serum-starved HUVEC after 6 hrs by microarray analysis relative to control; format: functional, Homo sapiens
HUVEC [18] = test: Effect on ZMAT3 gene expression in serum-starved HUVEC after 6 hrs by microarray analysis relative to control; format: functional, Homo sapiens
HUVEC [19] = test: Effect on AIF1 gene expression in serum-starved HUVEC after 24 hrs by microarray analysis relative to control; format: functional, Homo sapiens; how it was run: as §1
HUVEC [20] = test: Effect on ASAP1 gene expression in serum-starved HUVEC after 24 hrs by microarray analysis relative to control; format: functional, Homo sapiens
How it was run: (§5)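 Serum-starved confluent HUVEC (primary, pooled from 3–5 donors, passage ≤4) treated with 2 μM test compound or DMSO vehicle (working dilutions ≤0.1% v/v) in presence of 2.5% FBS for 6 h or 24 h; total RNA hybridized to Illumina Human-HT12 arrays; background correction, vst, rsn normalization; moderated paired t-test versus DMSO, thresholds p < 0.05 and log2 fold change >|0.5|.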

HUVEC [21] = test: Effect on CD68 gene expression in serum-starved HUVEC after 24 hrs by microarray analysis relative to control; format: functional, Homo sapiens; how it was run: as §1
HUVEC [22] = test: Effect on CENPW gene expression in serum-starved HUVEC after 24 hrs by microarray analysis relative to control; format: functional, Homo sapiens; how it was run: as §5
HUVEC [23] = test: Effect on CTSH gene expression in serum-starved HUVEC after 24 hrs by microarray analysis relative to control; format: functional, Homo sapiens; how it was run: as §3
HUVEC [24] = test: Effect on FEN1 gene expression in serum-starved HUVEC after 24 hrs by microarray analysis relative to control; format: functional, Homo sapiens; how it was run: as §4
HUVEC [25] = test: Effect on HJURP gene expression in serum-starved HUVEC after 24 hrs by microarray analysis relative to control; format: functional, Homo sapiens; how it was run: as §3
HUVEC [26] = test: Effect on HLA-B gene expression in serum-starved HUVEC after 24 hrs by microarray analysis relative to control; format: functional, Homo sapiens; how it was run: as §3
HUVEC [27] = test: Effect on HLA-DPA1 gene expression in serum-starved HUVEC after 24 hrs by microarray analysis relative to control; format: functional, Homo sapiens; how it was run: as §3
HUVEC [28] = test: Effect on ITGA10 gene expression in serum-starved HUVEC after 24 hrs by microarray analysis relative to control; format: functional, Homo sapiens; how it was run: as §3
HUVEC [29] = test: Effect on NEDD9 gene expression in serum-starved HUVEC after 24 hrs by microarray analysis relative to control; format: functional, Homo sapiens; how it was run: as §2
HUVEC [30] = test: Effect on PALD1 gene expression in serum-starved HUVEC after 24 hrs by microarray analysis relative to control; format: functional, Homo sapiens; how it was run: as §2
HUVEC [31] = test: Effect on SPRY4 gene expression in serum-starved HUVEC after 24 hrs by microarray analysis relative to control; format: functional, Homo sapiens
HUVEC [32] = test: Effect on TGFBI gene expression in serum-starved HUVEC after 24 hrs by microarray analysis relative to control; format: functional, Homo sapiens
HUVEC [33] = test: Effect on TM7SF2 gene expression in serum-starved HUVEC after 24 hrs by microarray analysis relative to control; format: functional, Homo sapiens
[34] = Upregulation of HMGCS1 gene expression in serum-starved HUVEC at 2 uM after 24 hrs by qRT-PCR analysis; format: functional, cell-based; settings: Homo sapiens
[35] = Downregulation of CCNA2 gene expression in serum-starved HUVEC at 2 uM after 24 hrs by qRT-PCR analysis; format: functional, cell-based; settings: Homo sapiens
How it was run: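 Serum-starved confluent HUVEC treated with 2 μM compound or vehicle in 2.5% FBS for 24 h. Total RNA isolated and qRT-PCR run in triplicate (95 °C 5 min; 40 cycles of 95 °C 5 s, 58 °C 20 s, 72 °C 5 s), normalized to RPS18S. Fold change vs control, n = 3.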

In the case of COc1ccc(Cn2nc(-c3ccccc3)c3cc(Cl)nc(N4CCNCC4)c32)cc1, the “fold change (FC)” value (HUVEC [1]) is reported as 0.0293, the “fold change (FC)” value (HUVEC [2]) is reported as 0.0058 and the log2FC (HUVEC [3]) is reported as 0.526. It also gave a log2FC (HUVEC [4]) of 0.0778.

In the case of COc1ccc(Cn2nc(-c3ccccc3)c3cc(Nc4ccc(N5CCN(C)CC5)cc4)nc(N4CCNCC4)c32)cc1, the log2FC (HUVEC [5]) is reported as -0.1113 and the log2FC (HUVEC [6]) is reported as 0.0844.

With COc1ccc(Cn2nc(-c3ccccc3)c3cc(Nc4ccc(N5CCN(C)CC5)cc4)nc(N4CCN(C)CC4)c32)cc1 the “fold change (FC)” value (HUVEC [7]) was 0.2528, the “fold change (FC)” value (HUVEC [8]) was 0.7182 and the log2FC (HUVEC [9]) was -0.1788. The “fold change (FC)” value (HUVEC [10]) was 0.5236, the “fold change (FC)” value (HUVEC [11]) was 1.0317 and the “fold change (FC)” value (HUVEC [12]) was 0.0717. The “fold change (FC)” value (HUVEC [13]) was 0.7741, the log2FC (HUVEC [14]) was -0.7994 and the log2FC (HUVEC [15]) was 0.1139. The “fold change (FC)” value (HUVEC [16]) was 0.2897, the log2FC (HUVEC [17]) was 0.0911 and the log2FC (HUVEC [18]) was 0.5844. The log2FC (HUVEC [19]) was -0.7905, the “fold change (FC)” value (HUVEC [20]) was 0.1181 and the log2FC (HUVEC [21]) was -0.8363. The “fold change (FC)” value (HUVEC [22]) was -0.5146, the log2FC (HUVEC [23]) was -0.6409 and the “fold change (FC)” value (HUVEC [24]) was -0.6. It also gave a log2FC (HUVEC [25]) of -0.6338, a log2FC (HUVEC [26]) of -0.5811 and a log2FC (HUVEC [27]) of -0.863. For the same molecule, the log2FC (HUVEC [28]) was 0.5991, the log2FC (HUVEC [29]) was 0.6094 and the log2FC (HUVEC [30]) was 0.5892. For the same molecule, the “fold change (FC)” value (HUVEC [31]) was 0.9471, the log2FC (HUVEC [32]) was -0.9058 and the log2FC (HUVEC [33]) was 1.5761. For the same molecule, the Activity [34] was “Active” and the Activity [35] was “Active”.
